Experimental data published in ChEMBL document CHEMBL2331513, “Trisubstituted Sulfonamides: a New Chemotype for Development of Potent and Selective CB2 Receptor Inverse Agonists” (ACS Med Chem Lett, 2013).
pEC50, pKi: −log10 of the molar value. Activity calls are given as the source filed them. The rule behind the calls is not given here.

What was measured:
Cannabinoid receptor 2 [1] = biological target: T1, Cannabinoid receptor 2 (Homo sapiens, UniProt P34972); test: Binding affinity to CB2 receptor (unknown origin)
T1 sequence (P34972 whole entry): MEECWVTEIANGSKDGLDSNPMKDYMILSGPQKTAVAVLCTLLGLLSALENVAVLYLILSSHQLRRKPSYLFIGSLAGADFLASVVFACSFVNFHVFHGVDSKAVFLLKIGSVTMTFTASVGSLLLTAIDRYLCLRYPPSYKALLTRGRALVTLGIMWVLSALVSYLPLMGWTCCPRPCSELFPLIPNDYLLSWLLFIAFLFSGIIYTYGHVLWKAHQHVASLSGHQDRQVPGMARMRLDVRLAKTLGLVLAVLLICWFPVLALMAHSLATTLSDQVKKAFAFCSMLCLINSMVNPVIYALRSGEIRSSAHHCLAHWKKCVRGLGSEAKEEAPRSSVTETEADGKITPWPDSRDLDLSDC
Procedure, shortened: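 Radioligand competition binding at CB2 using [3H]CP-55,940 as the labelled ligand; Ki derived from displacement; means ± SEM of at least three experiments, each run in duplicate.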

Cannabinoid receptor 1 = Cannabinoid receptor 1 (Homo sapiens, UniProt P21554); test: biochemical; type: cell-based, CHO
Cannabinoid receptor 1, sequence (P21554 whole entry): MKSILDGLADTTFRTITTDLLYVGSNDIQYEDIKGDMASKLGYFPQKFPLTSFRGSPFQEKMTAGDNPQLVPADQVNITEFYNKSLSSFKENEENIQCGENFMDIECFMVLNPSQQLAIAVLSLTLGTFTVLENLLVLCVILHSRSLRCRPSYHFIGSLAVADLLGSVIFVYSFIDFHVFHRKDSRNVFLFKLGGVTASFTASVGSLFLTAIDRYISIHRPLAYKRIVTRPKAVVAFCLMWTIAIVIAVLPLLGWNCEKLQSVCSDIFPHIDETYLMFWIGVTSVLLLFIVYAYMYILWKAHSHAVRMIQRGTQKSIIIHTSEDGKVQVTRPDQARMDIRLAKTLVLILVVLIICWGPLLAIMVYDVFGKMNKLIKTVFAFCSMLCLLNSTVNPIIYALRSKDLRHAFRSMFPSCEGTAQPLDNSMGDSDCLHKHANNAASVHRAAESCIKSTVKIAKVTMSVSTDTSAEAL

Cannabinoid receptor 2 [2] = biological target: T1, Cannabinoid receptor 2; test: Displacement of [3H]CP-55940 from human CB2 receptor expressed in CHO cell membranes after 1 hr by scintillation counting analysis
Mus musculus = species on record: Mus musculus; test: Inhibition of RANKL/MCSF-induced osteoclastogenesis in C57BL/6 mouse BM-MNC after 7 days by TRAP staining-based inverted microscopic analysis; type: functional
Procedure, shortened: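 Mouse bone marrow mononuclear cells driven to osteoclasts with mouse RANKL plus M-CSF, compound or vehicle control added; osteoclast formation scored; triplicate, means ± SD.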

Cannabinoid receptor 2 [3] = biological target: T1, Cannabinoid receptor 2; test: Inverse agonist activity at human CB2 receptor expressed in CHO cell membranes assessed as inhibition of forskolin-stimulated cAMP production after 45 mins by TR-FRET assay; type: functional, cell-based
Procedure, shortened: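 Functional cAMP readout by LANCE signal in CHO cells stably transfected with human CB2, tested across a concentration range; EC50 from concentration–response; means ± SEM of one representative experiment of two or more, run in duplicate or triplicate.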

Homo sapiens = species on record: Homo sapiens; test: Selectivity ratio of Ki for human CB1 receptor to Ki for human CB2 receptor
Procedure, shortened: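 Ki at CB1 and CB2 each determined by [3H]CP-55,940 competition binding; selectivity index computed as Ki(CB1)/Ki(CB2).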

PBMC = test: Cytotoxicity against human PBMC at 5 uM after 72 hrs by trypan blue assay; type: cell-based
[4] = Inhibition of RANKL/MCSF-induced osteoclastogenesis in C57BL/6 mouse BM-MNC at 5 uM after 7 days by TRAP staining-based inverted microscopic analysis relative to control; type: functional; set-up: scale not given: the % may be the effect or the level left
Procedure, shortened: (§1)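 Osteoclast formation assay using mouse bone marrow mononuclear cells stimulated with mouse RANKL plus M-CSF. Compounds were tested at 0.1, 1 and 5 μM, and inhibition was calculated relative to vehicle control. All experiments were run in triplicate and reported as mean ± standard deviation.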

[5] = Inhibition of RANKL/MCSF-induced osteoclastogenesis in C57BL/6 mouse BM-MNC at 1 uM after 7 days by TRAP staining-based inverted microscopic analysis relative to control; type: functional; set-up: scale not given: the % may be the effect or the level left; procedure, shortened: as §1
[6] = Inhibition of RANKL/MCSF-induced osteoclastogenesis in C57BL/6 mouse BM-MNC at 0.1 uM after 7 days by TRAP staining-based inverted microscopic analysis relative to control; type: functional; set-up: scale not given: the % may be the effect or the level left; procedure, shortened: as §1

Compound | pKi (Cannabinoid receptor 1) | pKi (Cannabinoid receptor 2 [2]) | Ratio Ki (Homo sapiens) | other results
Cc1ccc(S(=O)(=O)N(CCc2ccccc2)Cc2ccccc2)cc1 |  |  |  | pKi (Cannabinoid receptor 2 [1]): 6.12
CCN(CC)c1ccc(CN(c2ncc(C)s2)S(=O)(=O)c2ccc(OC)cc2)cc1 | 6.22 | 8.40 | 120 | Activity (Mus musculus): Active; pEC50 (Cannabinoid receptor 2 [3]): 7.14
CCN(CC)c1ccc(CN(Cc2ccccc2)S(=O)(=O)c2ccc(-c3ccccc3)cc2)cc1 |  | 6.78 |  | 
CCN(CC)c1ccc(CN(Cc2ccc(N(CC)CC)cc2)S(=O)(=O)c2ccc(C)cc2)cc1 |  | 6.27 |  | 
CCOc1ccc(CN(Cc2ccccc2)S(=O)(=O)c2ccc(C)cc2)cc1 |  | 6.64 |  | 
CCN(CC)c1ccc(CN(Cc2ccccc2)S(=O)(=O)Cc2ccccc2)cc1 |  | 6.58 |  | 
Cc1ccc(S(=O)(=O)N(Cc2ccccc2)Cc2ccc(N3CCCCC3)cc2)cc1 | 5.89 | 7.36 | 28 | 
C=CCc1ccc(CN(Cc2ccccc2)S(=O)(=O)c2ccc(C)cc2)cc1 |  | 6.89 |  | 
CCN(CC)c1ccc(CN(Cc2cccs2)S(=O)(=O)c2ccc(C)cc2)cc1 | 6.21 | 7.85 | 44 | 
CCN(CC)c1ccc(CN(C2CCCCC2)S(=O)(=O)c2ccc(OC)cc2)cc1 | 6.18 | 7.12 | 9 | 
Cc1ccc(S(=O)(=O)N(Cc2ccccc2)Cc2ccc(N(CCCl)CCCl)cc2)cc1 |  | 6.78 |  | 
CCN(CC)c1ccc(CN(Cc2ccccc2)Cc2ccccc2)cc1 |  | 6.82 |  | 
CCN(CC)c1ccc(CN(Cc2ccccc2)S(=O)(=O)c2ccc(F)cc2)cc1 | 6.03 | 6.99 | 9 | 
CCN(CC)c1ccc(CN(c2ccccc2)S(=O)(=O)c2ccc(OC)cc2)cc1 | 6.30 | 8.27 | 92 | Activity (Mus musculus): Active; pEC50 (Cannabinoid receptor 2 [3]): 8.60
CCN(CC)c1ccc(CN(Cc2ccccc2)S(=O)(=O)c2ccc(OC(F)(F)F)cc2)cc1 |  | 6.24 |  | 
CCN(CC)c1ccc(CN(Cc2ccc(F)cc2)S(=O)(=O)c2ccc(C)cc2)cc1 | 5.65 | 6.92 | 20 | 
CCN(CC)c1ccc(CN(C2CCCCC2)S(=O)(=O)c2ccc(C)cc2)cc1 | 6.68 | 7.74 | 12 | 
O=S(=O)(c1ccc(Cl)cc1)N(Cc1ccc(N2CCCCC2)cc1)c1ccccc1 |  | 6.85 |  | 
CCCCc1ccc(CN(Cc2ccccc2)S(=O)(=O)c2ccc(C)cc2)cc1 |  | 6.55 |  | 
Cc1ccc(S(=O)(=O)N(Cc2ccc(N3CCCCC3)cc2)c2ccccc2)cc1 |  | 6.51 |  | 
CCN(CC)c1ccc(CN(C2CCCC2)S(=O)(=O)c2ccc(C)cc2)cc1 | 6.30 | 7.44 | 14 | 
CCN(CC)c1ccc(CN(Cc2ccco2)S(=O)(=O)c2ccc(C(C)C)cc2)cc1 | 5.89 | 7.51 | 42 | 
CCN(CC)c1ccc(CN(Cc2ccccc2)S(=O)(=O)c2ccc(NC(C)=O)cc2)cc1 |  | 6.33 |  | 
CCN(CC)c1ccc(CN(c2ccccc2)S(=O)(=O)c2ccc(C(C)C)cc2)cc1 | 5.70 | 7.52 | 66 | 

Compound | pKi (Cannabinoid receptor 1) | pKi (Cannabinoid receptor 2 [2]) | Ratio Ki (Homo sapiens) | other results
CCN(CC)c1ccc(CN(Cc2ccco2)S(=O)(=O)c2ccc(C)cc2)cc1 | 6.24 | 8.02 | 60 | 
Cc1ccc(S(=O)(=O)N(Cc2ccccc2)Cc2ccc(C(C)C)cc2)cc1 |  | 6.64 |  | 
CCN(CC)c1ccc(CN(Cc2ccccc2)S(=O)(=O)c2ccc3ccccc3c2)cc1 |  | 6.72 |  | 
CCN(CC)c1ccc(CN(Cc2ccccc2)S(=O)(=O)c2ccc(OC)cc2)cc1 | 6.16 | 7.34 | 15 | 
CCN(CC)c1ccc(CN(c2ncc(C)s2)S(=O)(=O)c2ccc(C)cc2)cc1 | 6.47 | 7.85 | 24 | 
COc1ccc(S(=O)(=O)N(Cc2ccc(N3CCCCC3)cc2)c2ccccc2)cc1 | 6.23 | 7.49 | 18 | pEC50 (Cannabinoid receptor 2 [3]): 7.31
CCN(CC)c1ccc(CN(C2CCCCC2)S(=O)(=O)c2ccc(C(C)C)cc2)cc1 | 5.85 | 7.26 | 25 | 
CCN(CC)c1ccc(CN(Cc2ccccc2)S(=O)(=O)c2ccccc2)cc1 |  | 6.77 |  | 
CCN(CC)c1ccc(CN(Cc2ccc(Cl)cc2)S(=O)(=O)c2ccc(C)cc2)cc1 |  | 6.68 |  | 
CCN(CC)c1ccc(CN(Cc2ccc(Cl)c(Cl)c2)S(=O)(=O)c2ccc(C)cc2)cc1 |  | 6.41 |  | 
CCN(CC)c1ccc(CNS(=O)(=O)c2ccc(C)cc2)cc1 |  | 5.44 |  | 
CCN(CC)c1ccc(CN(Cc2ccco2)S(=O)(=O)c2ccc(OC)cc2)cc1 | 6.08 | 7.70 | 42 | 
Cc1ccc(S(=O)(=O)N(Cc2ccccc2)Cc2ccc(N(C)C)cc2)cc1 |  | 6.17 |  | 
CCN(CC)c1ccc(CN(Cc2ccccc2)S(=O)(=O)c2ccc(OC(C)C)cc2)cc1 |  | 7.03 |  | 
CCN(CC)c1ccc(CN(Cc2ccccc2)S(=O)(=O)c2ccc(C(C)C)cc2)cc1 | 6.28 | 7.15 | 7 | 
CCN(CC)c1ccc(CN(CC2CCCCC2)S(=O)(=O)c2ccc(C)cc2)cc1 | 6.25 | 7.47 | 16 | 
CCN(CC)c1ccc(CN(CCc2ccccc2)S(=O)(=O)c2ccc(C)cc2)cc1 |  | 6.92 |  | 
CCN(CC)c1ccc(CN(Cc2ccccc2)S(=O)(=O)c2ccc(Cl)cc2)cc1 | 6.37 | 7.14 | 6 | 
C=CCN(Cc1ccc(N(CC)CC)cc1)S(=O)(=O)c1ccc(C)cc1 | 5.90 | 7.18 | 19 | 
CCN(CC)c1ccc(CN(Cc2ccccc2)S(=O)(=O)c2ccc(C)cc2)cc1 | 5.64 | 7.28 | 43 | 
CCN(CC)c1ccc(CN(c2ccccc2)S(=O)(=O)c2ccc(C)cc2)cc1 | 7.09 | 8.26 | 15 | Activity (PBMC): Non-toxic; Activity [4]: 99.7%; Activity [5]: 83%; Activity [6]: 55%; pEC50 (Cannabinoid receptor 2 [3]): 8.09
CCCc1ccc(CN(Cc2ccccc2)S(=O)(=O)c2ccc(C)cc2)cc1 |  | 6.89 |  | 
Cc1ccc(S(=O)(=O)N(Cc2ccccc2)Cc2ccc(OC(C)C)cc2)cc1 |  | 6.76 |  | 
